The text below walks through data of ChEMBL document CHEMBL2346564, “Synthesis and biological evaluation of nitric oxide releasing derivatives of 6-amino-3-n-butylphthalide as potential antiplatelet agents” (Bioorg Med Chem Lett, 2013).

For orientation: inhibition means the share of the control response that was lost under treatment. As a reminder, the solubility is the dissolved amount per volume that the medium holds. Higher therefore signals much dissolved substance.

The nature of data set [1]: Antiplatelet activity in rabbit platelet rich plasma assessed as inhibition of ADP-induced platelet aggregation at 0.1 mM incubated for 5 mins prior to ADP challenge measured after 5 mins by Born's turbidimetric method relative to control. It counts as functional. The following applies: Oryctolagus cuniculus. The gist of the method:
(§1)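 Rabbit platelet-rich plasma, adjusted with platelet-poor plasma (centrifuged 3000 rpm, 10 min, room temperature) to 400–450 × 10⁹ platelets/L and used within 3 h of blood collection. PRP pre-incubated with vehicle or compound (0.1 mM) for 5 min at 37 °C, then ADP 10 μM added. Maximum aggregation rate recorded over 5 min by Born turbidimetry. Inhibition (%) = 100% − MAR(compound)/MAR(vehicle). Mean ± SD, n = 6.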

The nature of data set [2]: Induction of nitric oxide release in phosphate buffer assessed as nitrite level at 0.1 mM measured every 15 mins for 120 mins followed by every 30 mins for 180 mins by Griess assay. Type of data set: physicochemical. The following applies: 100 µM. The method, boiled down:
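Compound at 0.1 mM in phosphate buffer solution, kept at room temperature for 15–300 min. Sampled every 15 min up to 120 min, then every 30 min. Samples mixed with sulfanilamide and N-(1-naphthyl)ethylenediamine dihydrochloride and held 5–10 min at room temperature in the dark. Absorbance read at 540 nm and converted to nitrite (μmol/L) with a nitrite standard curve. Intra-group variation under 10%.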

A short description of data set [3]: Antiplatelet activity in rabbit platelet rich plasma assessed as inhibition of ADP-induced platelet aggregation at 0.1 mM incubated for 5 mins prior to ADP challenge measured after 5 mins by Born's turbidimetric method in presence of hemoglobin relative to control. It counts as functional. The following applies: Oryctolagus cuniculus. The gist of the method:
as §1

Data set [4] relates to Platelet. Description: Ratio of compound activity to 6-amino 3-n-butylphthalide activity for inhibition of ADP-induced platelet aggregation in rabbit platelet rich plasma at 0.1 mM. It counts as functional, Oryctolagus cuniculus.
Data set [5] has as its system Platelet. Description: Ratio of compound activity to 3-n-butylphthalide activity for inhibition of ADP-induced platelet aggregation in rabbit platelet rich plasma at 0.1 mM. It counts as functional, Oryctolagus cuniculus.
A short description of data set [6]: Aqueous solubility of the compound in normal saline after 5 hrs by UV-spectrophotometric analysis. The following applies: normal saline (aqueous solubility, as described).

Values after ≈ are worked out from the molar mass of the structure shown.

`CCCCC1OC(=O)c2cc(N)ccc21` (configuration not stated): the inhibition at 100 µM in data set [1] was 18.4%.

With `CCCCC1OC(=O)c2cc(NC(=O)CO[N+](=O)[O-])ccc21` (configuration not stated), the Activity in data set [2] turned out to be 3.67 µmol/L. In data set [1], the inhibition at 100 µM turned out to be 22.2%.

Regarding `CCCCC1OC(=O)c2cc(NC(=O)CCO[N+](=O)[O-])ccc21` (configuration not stated), the Activity in data set [2] came to 12.88 µmol/L. The figures for the inhibition at 100 µM in data set [3] and in data set [1] were 23.1% and 30.4%, respectively. Moreover, the Ratio in the data set with Platelet [4] and in the data set on Platelet [5] was 2 each time. For the same compound, the solubility at 5 h in data set [6] was 1180 µM (≈ 380 µg/mL).

With `CCCCC1OC(=O)c2cc(NC(=O)CCCO[N+](=O)[O-])ccc21` (configuration not stated), the Activity in data set [2] came out at 7.1 µmol/L. The inhibition at 100 µM in data set [1] was 28.6%.

`CCCCC1OC(=O)c2cc(NC(=O)c3ccccc3OCCO[N+](=O)[O-])ccc21` (configuration not stated): the Activity in data set [2] came to 1.82 µmol/L. Besides, in data set [1], the inhibition at 100 µM was found to be 15.2%.

With `CCCCC1OC(=O)c2cc(NC(=O)c3ccc(OCCO[N+](=O)[O-])cc3)ccc21` (configuration not stated), the Activity in data set [2] turned out to be 2.21 µmol/L. Further, in data set [1], the inhibition at 100 µM amounted to 20%.

Regarding `CCCCC1OC(=O)c2cc(NC(=O)c3cccc(OCCO[N+](=O)[O-])c3)ccc21` (configuration not stated), in data set [2], the Activity worked out at 6.82 µmol/L. In addition, the inhibition at 100 µM in data set [1] is 26.6%.

In the case of `CCCCC1OC(=O)c2cc(NC(=O)c3ccccc3OCCCO[N+](=O)[O-])ccc21` (configuration not stated), the Activity in data set [2] was 2.18 µmol/L. Also, the inhibition at 100 µM in data set [1] was 16.7%. In data set [6], the concentration in solution (solubility at 5 h) came to 580 µM (≈ 248 µg/mL).

As for `CCCCC1OC(=O)c2cc(NC(=O)c3ccc(OCCCO[N+](=O)[O-])cc3)ccc21` (configuration not stated), the Activity in data set [2] was 3.88 µmol/L. Also, in data set [1], the inhibition at 100 µM was found to be 22.8%. In data set [6], this compound gave a solubility at 5 h of 750 µM (≈ 321 µg/mL).

Turning to `CCCCC1OC(=O)c2cc(NC(=O)c3cccc(OCCCO[N+](=O)[O-])c3)ccc21` (configuration not stated), the Activity in data set [2] amounted to 7.27 µmol/L. Moreover, the inhibition at 100 µM in data set [1] worked out at 28.8%. Besides, the concentration in solution in data set [6] (solubility at 5 h) was 1060 µM (≈ 454 µg/mL).

For the compound `CCCCC1OC(=O)c2cc(NC(=O)c3ccccc3OCCCCO[N+](=O)[O-])ccc21` (configuration not stated), in data set [1], the inhibition at 100 µM worked out at 13.6%.

On to `CCCCC1OC(=O)c2cc(NC(=O)c3ccc(OCCCCO[N+](=O)[O-])cc3)ccc21` (configuration not stated), for which, in data set [1], the inhibition at 100 µM was found to be 18.2%.

As for `CCCCC1OC(=O)c2cc(NC(=O)c3cccc(OCCCCO[N+](=O)[O-])c3)ccc21` (configuration not stated), in data set [1], the inhibition at 100 µM was 21.6%.

Take `CCCCC1OC(=O)c2ccccc21` (racemic) [RAC-3-N-BUTYLPHTHALIDE]: the inhibition at 100 µM in data set [1] stood at 15.7%. This compound also registered a solubility at 5 h in data set [6] of 540 µM (≈ 103 µg/mL).

`Clc1ccccc1CN1CCc2sccc2C1` [TICLOPIDINE]: the inhibition at 100 µM in data set [1] worked out at 26.4%.
